test system: Human immunodeficiency virus 1; experiment: Antiviral activity against wild type HIV1 pNL4-3 infected in human MT4 cells assessed as inhibition of virus-induced cell death after 5 days by MTT assay in presence of 50% human serum; format: functional, organism-based; conditions: Human immunodeficiency virus 1, pNL4-3, MT4, 120 h

SMILES | EC50 [nM]
CNC(=O)c1ccc(-c2ccc(C[C@H](NC(=O)[C@@H](NC(=O)OC)C(C)(C)C)[C@@H](O)C[C@H](Cc3ccccc3)NC(=O)[C@@H](NC(=O)OC)C(C)(C)C)cc2)cc1 | 56
COC(=O)N[C@H](C(=O)N[C@@H](Cc1ccccc1)C[C@H](O)[C@H](Cc1ccc(-c2ccc(CO)nc2)cc1)NC(=O)[C@@H](NC(=O)OC)C(C)(C)C)C(C)(C)C | 45
COC(=O)N[C@H](C(=O)N[C@@H](Cc1ccccc1)C[C@H](O)[C@H](Cc1ccc(-c2ccc(F)nc2)cc1)NC(=O)[C@@H](NC(=O)OC)C(C)(C)C)C(C)(C)C | 14
CNC(=O)c1cccc(-c2ccc(C[C@H](NC(=O)[C@@H](NC(=O)OC)C(C)(C)C)[C@@H](O)C[C@H](Cc3ccccc3)NC(=O)[C@@H](NC(=O)OC)C(C)(C)C)cc2)c1 | 842
COC(=O)N[C@H](C(=O)N[C@@H](Cc1ccccc1)C[C@H](O)[C@H](Cc1ccc(-c2cccc(CO)c2)cc1)NC(=O)[C@@H](NC(=O)OC)C(C)(C)C)C(C)(C)C | 92
COC(=O)N[C@H](C(=O)N[C@@H](Cc1ccccc1)C[C@H](O)[C@H](Cc1ccc(-c2ccncc2)cc1)NC(=O)[C@@H](NC(=O)OC)C(C)(C)C)C(C)(C)C | 34

test system: Human immunodeficiency virus 1; experiment: Antiviral activity against HIV1 A17 harboring protease L10F, V32I, M46I, I47V, Q58E and I84V mutant infected in human MT4 cells assessed as inhibition of virus-induced cell death after 5 days by MTT assay relative to wild type HIV1 pNL4-3; format: functional; conditions: not given

SMILES | fold change (FC)
CNC(=O)c1ccc(-c2ccc(C[C@H](NC(=O)[C@@H](NC(=O)OC)C(C)(C)C)[C@@H](O)C[C@H](Cc3ccccc3)NC(=O)[C@@H](NC(=O)OC)C(C)(C)C)cc2)cc1 | 1
COC(=O)N[C@H](C(=O)N[C@@H](Cc1ccccc1)C[C@H](O)[C@H](Cc1ccc(-c2ccc(CO)nc2)cc1)NC(=O)[C@@H](NC(=O)OC)C(C)(C)C)C(C)(C)C | 0.2
COC(=O)N[C@H](C(=O)N[C@@H](Cc1ccccc1)C[C@H](O)[C@H](Cc1ccc(-c2ccc(F)nc2)cc1)NC(=O)[C@@H](NC(=O)OC)C(C)(C)C)C(C)(C)C | 12
CNC(=O)c1cccc(-c2ccc(C[C@H](NC(=O)[C@@H](NC(=O)OC)C(C)(C)C)[C@@H](O)C[C@H](Cc3ccccc3)NC(=O)[C@@H](NC(=O)OC)C(C)(C)C)cc2)c1 | 0.4
COC(=O)N[C@H](C(=O)N[C@@H](Cc1ccccc1)C[C@H](O)[C@H](Cc1ccc(-c2cccc(CO)c2)cc1)NC(=O)[C@@H](NC(=O)OC)C(C)(C)C)C(C)(C)C | 1
COC(=O)N[C@H](C(=O)N[C@@H](Cc1ccccc1)C[C@H](O)[C@H](Cc1ccc(-c2ccncc2)cc1)NC(=O)[C@@H](NC(=O)OC)C(C)(C)C)C(C)(C)C | 2

test system: Human immunodeficiency virus 1; experiment: (§1) Antiviral activity against HIV1 isolate 1 harboring protease L10I, E35D, N37D, M46I, I54V, G57R, L63P, A71V, T74P, I84V, L90M, I93L mutant infected in human MT4 cells assessed as inhibition of virus-induced cell death after 5 days by MTT assay relative to wild type HIV1 pNL4-3; format: functional; conditions: not given

SMILES | fold change (FC)
CNC(=O)c1ccc(-c2ccc(C[C@H](NC(=O)[C@@H](NC(=O)OC)C(C)(C)C)[C@@H](O)C[C@H](Cc3ccccc3)NC(=O)[C@@H](NC(=O)OC)C(C)(C)C)cc2)cc1 | 7
COC(=O)N[C@H](C(=O)N[C@@H](Cc1ccccc1)C[C@H](O)[C@H](Cc1ccc(-c2ccc(CO)nc2)cc1)NC(=O)[C@@H](NC(=O)OC)C(C)(C)C)C(C)(C)C | 12
COC(=O)N[C@H](C(=O)N[C@@H](Cc1ccccc1)C[C@H](O)[C@H](Cc1ccc(-c2ccc(F)nc2)cc1)NC(=O)[C@@H](NC(=O)OC)C(C)(C)C)C(C)(C)C | 58
COC(=O)N[C@H](C(=O)N[C@@H](Cc1ccccc1)C[C@H](O)[C@H](Cc1ccc(-c2cccc(CO)c2)cc1)NC(=O)[C@@H](NC(=O)OC)C(C)(C)C)C(C)(C)C | 52

test system: Human immunodeficiency virus 1; experiment: Antiviral activity against HIV1 B26 harboring protease L33F, K45I, M46I, I50V, A71V and V82F mutant infected in human MT4 cells assessed as inhibition of virus-induced cell death after 5 days by MTT assay relative to wild type HIV1 pNL4-3; format: functional; conditions: not given

SMILES | fold change (FC)
CNC(=O)c1ccc(-c2ccc(C[C@H](NC(=O)[C@@H](NC(=O)OC)C(C)(C)C)[C@@H](O)C[C@H](Cc3ccccc3)NC(=O)[C@@H](NC(=O)OC)C(C)(C)C)cc2)cc1 | 1
COC(=O)N[C@H](C(=O)N[C@@H](Cc1ccccc1)C[C@H](O)[C@H](Cc1ccc(-c2ccc(CO)nc2)cc1)NC(=O)[C@@H](NC(=O)OC)C(C)(C)C)C(C)(C)C | 0.6
COC(=O)N[C@H](C(=O)N[C@@H](Cc1ccccc1)C[C@H](O)[C@H](Cc1ccc(-c2ccc(F)nc2)cc1)NC(=O)[C@@H](NC(=O)OC)C(C)(C)C)C(C)(C)C | 14
CNC(=O)c1cccc(-c2ccc(C[C@H](NC(=O)[C@@H](NC(=O)OC)C(C)(C)C)[C@@H](O)C[C@H](Cc3ccccc3)NC(=O)[C@@H](NC(=O)OC)C(C)(C)C)cc2)c1 | 0.5
COC(=O)N[C@H](C(=O)N[C@@H](Cc1ccccc1)C[C@H](O)[C@H](Cc1ccc(-c2cccc(CO)c2)cc1)NC(=O)[C@@H](NC(=O)OC)C(C)(C)C)C(C)(C)C | 1
COC(=O)N[C@H](C(=O)N[C@@H](Cc1ccccc1)C[C@H](O)[C@H](Cc1ccc(-c2ccncc2)cc1)NC(=O)[C@@H](NC(=O)OC)C(C)(C)C)C(C)(C)C | 3

test system: Human immunodeficiency virus 1; experiment: as §1, with “HIV1” for “HIV1 isolate 1”, “I13V, G16A, Q18H, L33F,” for “E35D,”, “G57R, Q61H,I62V,” for “G57R,”, “A71L, I72T, L76V, V77I, V82A, N88G,” for “A71V, T74P, I84V,”; format: functional; conditions: not given

SMILES | fold change (FC)
CNC(=O)c1ccc(-c2ccc(C[C@H](NC(=O)[C@@H](NC(=O)OC)C(C)(C)C)[C@@H](O)C[C@H](Cc3ccccc3)NC(=O)[C@@H](NC(=O)OC)C(C)(C)C)cc2)cc1 | 1
COC(=O)N[C@H](C(=O)N[C@@H](Cc1ccccc1)C[C@H](O)[C@H](Cc1ccc(-c2ccc(CO)nc2)cc1)NC(=O)[C@@H](NC(=O)OC)C(C)(C)C)C(C)(C)C | 2
COC(=O)N[C@H](C(=O)N[C@@H](Cc1ccccc1)C[C@H](O)[C@H](Cc1ccc(-c2ccc(F)nc2)cc1)NC(=O)[C@@H](NC(=O)OC)C(C)(C)C)C(C)(C)C | 7
COC(=O)N[C@H](C(=O)N[C@@H](Cc1ccccc1)C[C@H](O)[C@H](Cc1ccc(-c2cccc(CO)c2)cc1)NC(=O)[C@@H](NC(=O)OC)C(C)(C)C)C(C)(C)C | 4

test system: Human immunodeficiency virus 1; experiment: Antiviral activity against wild type HIV1 pNL4-3 infected in human MT4 cells assessed as inhibition of virus-induced cell death after 5 days by MTT assay; format: functional, organism-based; conditions: Human immunodeficiency virus 1, pNL4-3, MT4, 120 h
In short: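 EC50 measured against wild-type virus in MT-4 cells, with no human serum added.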

SMILES | EC50 [nM]
CNC(=O)c1ccc(-c2ccc(C[C@H](NC(=O)[C@@H](NC(=O)OC)C(C)(C)C)[C@@H](O)C[C@H](Cc3ccccc3)NC(=O)[C@@H](NC(=O)OC)C(C)(C)C)cc2)cc1 | 4
COC(=O)N[C@H](C(=O)N[C@@H](Cc1ccccc1)C[C@H](O)[C@H](Cc1ccc(-c2ccc(CO)nc2)cc1)NC(=O)[C@@H](NC(=O)OC)C(C)(C)C)C(C)(C)C | 14
COC(=O)N[C@H](C(=O)N[C@@H](Cc1ccccc1)C[C@H](O)[C@H](Cc1ccc(-c2ccc(F)nc2)cc1)NC(=O)[C@@H](NC(=O)OC)C(C)(C)C)C(C)(C)C | 3
CNC(=O)c1cccc(-c2ccc(C[C@H](NC(=O)[C@@H](NC(=O)OC)C(C)(C)C)[C@@H](O)C[C@H](Cc3ccccc3)NC(=O)[C@@H](NC(=O)OC)C(C)(C)C)cc2)c1 | 159
COC(=O)N[C@H](C(=O)N[C@@H](Cc1ccccc1)C[C@H](O)[C@H](Cc1ccc(-c2cccc(CO)c2)cc1)NC(=O)[C@@H](NC(=O)OC)C(C)(C)C)C(C)(C)C | 21
COC(=O)N[C@H](C(=O)N[C@@H](Cc1ccccc1)C[C@H](O)[C@H](Cc1ccc(-c2ccncc2)cc1)NC(=O)[C@@H](NC(=O)OC)C(C)(C)C)C(C)(C)C | 13

— ChEMBL document CHEMBL1833957, “P1-substituted symmetry-based human immunodeficiency virus protease inhibitors with potent antiviral activity against drug-resistant viruses” (J Med Chem, 2011)
